Substitutions are numbered along the chain they refer to.
Experiments:
ERβ [1] = molecular target: T1, ERβ (Homo sapiens, UniProt Q92731); assay type: cell-based; settings: 5 μmol/L, HEK-293T cells
Summary of the method: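 Transfected HEK-293T cells treated with test compound; ERβ protein assessed by immunoblot. Lysates prepared with RIPA buffer, resolved by SDS-PAGE and transferred to PVDF. Membranes blocked in 5% skim milk and developed by ECL, with β-actin as loading control.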

ERβ [2] = molecular target: T1, ERβ; assay: ER transcriptional activity; assay type: cell-based
ERα Y537S = molecular target: T2, ERα Y537S (Homo sapiens, UniProt P03372, Y537S); assay: Immunoblot analysis of ERα degradation in T-47D^Y537S cells; assay type: cell-based; settings: 5 μmol/L over 12 h
T2 sequence (P03372 1-595 Y537S): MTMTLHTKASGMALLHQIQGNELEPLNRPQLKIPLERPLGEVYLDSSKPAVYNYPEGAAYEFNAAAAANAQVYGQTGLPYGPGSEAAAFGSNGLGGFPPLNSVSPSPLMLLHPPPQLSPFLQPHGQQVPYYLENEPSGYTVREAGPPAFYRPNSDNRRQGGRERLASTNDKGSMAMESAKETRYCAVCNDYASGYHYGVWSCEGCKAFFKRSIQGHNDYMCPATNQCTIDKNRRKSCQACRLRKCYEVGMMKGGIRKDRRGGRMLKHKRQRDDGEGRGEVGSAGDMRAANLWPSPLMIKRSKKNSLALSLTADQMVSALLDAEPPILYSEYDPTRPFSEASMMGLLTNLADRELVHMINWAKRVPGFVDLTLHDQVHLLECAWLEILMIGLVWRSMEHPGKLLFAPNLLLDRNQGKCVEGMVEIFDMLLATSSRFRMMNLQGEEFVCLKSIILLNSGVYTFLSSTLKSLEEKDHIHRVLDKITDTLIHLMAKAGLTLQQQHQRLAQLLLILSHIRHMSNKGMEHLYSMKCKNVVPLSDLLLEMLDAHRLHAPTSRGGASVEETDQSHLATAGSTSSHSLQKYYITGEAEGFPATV

ERα D538G = molecular target: T3, ERα D538G (Homo sapiens, UniProt P03372, D538G); assay: Immunoblot analysis of ERα degradation in T-47D^D538G cells; assay type: cell-based; settings: 5 μmol/L over 12 h
T3 sequence (P03372 1-595 D538G): T2 sequence (P03372 1-595 Y537S) with S537Y, D538G

LCC-2 cells = assay: Cell viability assay on tamoxifen-resistant LCC-2 cells; assay type: cell-based; settings: Homo sapiens, LCC2, read-out: LCC-2 IC50
ERα = molecular target: T4, ERα (Homo sapiens, UniProt P03372); assay: Immunoblot analysis of ERα degradation in MCF-7 cells; assay type: cell-based
T4 sequence (P03372 1-595): T2 sequence (P03372 1-595 Y537S) with S537Y

MCF-7 tumor xenograft = MCF-7 tumor xenograft model in BALB/c nude mice; assay type: in vivo
Summary of the method: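 Female BALB/c nude mice (15–18 g, 5 weeks old) received 1 × 10⁷ MCF-7 cells in 100 μL PBS into the right axillary mammary fat pad. Tumour volume (W² × L × 0.5) and body weight were measured every 2 days. Mice were sacrificed on Day 33. Tumours were assessed by IHC (Ki-67, ERα) and ERα Western blot.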

T1 sequence (Q92731 whole entry): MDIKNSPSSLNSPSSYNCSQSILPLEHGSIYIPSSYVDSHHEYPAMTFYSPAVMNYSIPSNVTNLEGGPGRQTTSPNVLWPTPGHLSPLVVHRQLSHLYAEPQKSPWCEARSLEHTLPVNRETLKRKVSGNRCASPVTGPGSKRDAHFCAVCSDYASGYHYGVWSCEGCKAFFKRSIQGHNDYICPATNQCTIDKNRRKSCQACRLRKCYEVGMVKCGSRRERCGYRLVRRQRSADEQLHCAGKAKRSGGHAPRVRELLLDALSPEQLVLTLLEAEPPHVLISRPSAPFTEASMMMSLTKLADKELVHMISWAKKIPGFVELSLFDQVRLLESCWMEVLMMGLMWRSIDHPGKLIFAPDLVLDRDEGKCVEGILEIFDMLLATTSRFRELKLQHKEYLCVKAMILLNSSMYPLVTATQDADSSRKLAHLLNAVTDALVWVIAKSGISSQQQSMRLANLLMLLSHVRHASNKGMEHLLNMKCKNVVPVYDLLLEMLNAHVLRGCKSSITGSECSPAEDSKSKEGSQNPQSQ

SMILES: CC(C)=CC(=O)Nc1ccc(C2=C(c3ccc(O)cc3)C3OC2CC3S(=O)(=O)N(CC(F)(F)F)c2ccc(O)cc2)cc1 (stereo not shown) [Compound 29c, N-(4-(3-(4-Hydroxyphenyl)-5-(N-(4-hydroxyphenyl)-N-(2,2,2-trifluoroethyl)sulfamoyl)-7-oxabicyclo[2.2.1]hept-2-en-2-yl)phenyl)-3-methylbut-2-enamide]
- ERβ degradation (immunoblot) (ERβ [1]): no degradation capacity for ERβ
- Agonist mode ERβ Eff (%E2) (ERβ [2]; control as 0%, 10 nmol/L E2 as 100%): 19 ± 1 %E2
- Antagonist mode ERβ Eff (%E2) (ERβ [2]; with 10 nmol/L 17β-estradiol): 27 ± 2 %E2
- ERα degradation time course, T-47D^Y537S (ERα Y537S): completely degraded
- ERα degradation time course, T-47D^D538G (ERα D538G): completely degraded
- IC50 (LCC-2 cells): 2100 ± 370 nM
- ERα degradation time course, MCF-7 (ERα; 5 μmol/L over 24 h): completely degraded
- ERα degradation (immunoblot) at 1 μmol/L (ERα; MCF-7 cells, 1 μmol/L): efficient ability to degrade ERα
- ERα degradation (immunoblot) (ERα; MCF-7 cells, 1 or 5 μmol/L): effective in inducing ERα degradation
- ERα level in xenograft tumors (IHC, Western blot) (MCF-7 tumor xenograft; 4 mg/kg ip): significantly degrade ERα
- TGI (tumor growth inhibition) (MCF-7 tumor xenograft; 4 mg/kg ip every other day, Day 32): 92%
- Tumor weight, 29c compared with Ful (MCF-7 tumor xenograft; both at 2 mg/kg): no statistically significant difference in tumor weight
- H&E analysis of main visceral organs (MCF-7 tumor xenograft; heart, liver, spleen, kidney, ip administration): did not show significant changes in the main visceral organs
- Body weight of mice (MCF-7 tumor xenograft; ip 2 or 4 mg/kg every other day): did not apparently reduce mice body weight
- Tumor cell proliferation (Ki-67 IHC) (MCF-7 tumor xenograft; ip administration): significantly reduced tumor cell proliferation
- Tumor growth inhibition activity (MCF-7 tumor xenograft; ip dose of 2 or 4 mg/kg): significant tumor growth inhibition
